Reference: ChEMBL document CHEMBL3779855, “In vitro screening of 2-(1H-imidazol-1-yl)-1-phenylethanol derivatives as antiprotozoal agents and docking studies on Trypanosoma cruzi CYP51” (Eur J Med Chem, 2016)

How the values were obtained:
[1] = Selectivity index, ratio of IC50 for human MRC5 cells to IC50 for nifurtimox-sensitive amastigote stage of Trypanosoma cruzi tulahuen CL2 infected in human MRC5 cells; format: toxicity, cell-based; conditions: read-out: Ratio IC50
[2] = system: Trypanosoma cruzi; experiment: Antiparasitic activity against nifurtimox-sensitive amastigote stage of Trypanosoma cruzi tulahuen CL2 infected in human MRC5 cells; format: functional, organism-based
[3] = system: Leishmania infantum; experiment: Antiparasitic activity against amastigote stage of Leishmania infantum MHOM/MA-BE/67 infected in mouse peritoneal macrophages after 5 days by Giemsa staining based microscopic analysis; format: functional, organism-based; conditions: MHOM/MA-BE/67, 120 h
[4] = system: Trypanosoma brucei rhodesiense; experiment: Antiparasitic activity against suramin-sensitive trypomastigote stage of Trypanosoma brucei rhodesiense squib-427 infected in human MRC5 cells after 4 days by Alamar blue staining based fluorimetric analysis; format: functional, organism-based; conditions: squib-427, 96 h
[5] = system: Plasmodium falciparum; experiment: Antiparasitic activity against chloroquine-resistant erythrocytic stage of Plasmodium falciparum K1 infected in […] after 72 hrs by NBT staining based spectroscopic analysis; format: functional, organism-based; conditions: K1, 72 h
[6] = system: MRC5; experiment: Cytotoxicity against human MRC5 cells assessed as cell viability after 4 to 7 days by Alamar Blue staining based fluorometric analysis
[7] = Metabolic stability in human liver microsomes at 50 uM after 60 mins by LC-UV-MS analysis in the presence of NADPH-generating system; format: ADME; conditions: read-out: Stability
Method in brief: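 Test compound at 50 μM in pH 7.4 phosphate buffer with 2% DMSO, incubated at 37°C for 60 min with human liver microsomal protein and an NADPH-generating system. The reaction was then stopped, and parent drug and metabolites were measured by LC-UV-MS.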

[8] = system: Trypanosoma cruzi; experiment: Potency index, ratio of benznidazole IC50 to compound IC50 for nifurtimox-sensitive amastigote stage of Trypanosoma cruzi tulahuen CL2 infected in human MRC5 cells; format: functional

Row | SMILES | selectivity ratio [1] | IC50 [2] | IC50 [3] | IC50 [4] | IC50 [5] | IC50 [6] | remaining at 1 h, 50 µM [7] | Ratio IC50 [8]
1 | O=C(Nc1ccc(N2CCN(C(=O)c3ccco3)CC2)cc1)O[C@H](Cn1ccnc1)c1ccc(F)cc1 | 288 | 0.13 µM | > 64 µM | > 64 µM | 5.2 µM | 37.5 µM | – | –
2 | O=C(OC(Cn1ccnc1)c1ccc(-c2ccccc2)cc1)c1ccc(-c2ccccc2)cc1 (racemic) | 3.2 | 2.72 µM | 8 µM | 29.1 µM | 7.7 µM | 8.8 µM | – | –
3 | Cc1ccc(C(=O)Nc2ccc(S(=O)(=O)O)c3cc(S(=O)(=O)O)cc(S(=O)(=O)O)c23)cc1NC(=O)c1cccc(NC(=O)Nc2cccc(C(=O)Nc3cc(C(=O)Nc4ccc(S(=O)(=O)O)c5cc(S(=O)(=O)O)cc(S(=O)(=O)O)c45)ccc3C)c2)c1 [SURAMIN] | – | – | – | 0.02 µM | – | – | – | –
4 | O=C(Nc1ccc(N2CCN(C(=O)c3ccco3)CC2)cc1)OC(Cn1ccnc1)c1ccc(F)cc1 (racemic) | 33.4 | 0.79 µM | 28.9 µM | 32.9 µM | 4 µM | 26.4 µM | 99% | –
5 | O=C(O[C@@H](Cn1ccnc1)c1ccc(F)cc1)c1ccc(-c2ccccc2)cc1 | > 35.6 | 1.8 µM | > 64 µM | > 64 µM | 2.3 µM | > 64 µM | – | –
6 | O=C(OC(Cn1ccnc1)c1ccc(Cl)cc1)N1CCN(C(=O)c2ccco2)CC1 (racemic) | > 10.9 | 5.84 µM | > 64 µM | > 64 µM | 10.7 µM | > 64 µM | – | –
7 | O=C(OC(Cn1ccnc1)c1ccc(Cl)cc1)N1CCN(c2ccc([N+](=O)[O-])cc2)CC1 (racemic) | 9.4 | 0.87 µM | 8 µM | 8 µM | 2.4 µM | 8.2 µM | – | –
8 | O=C(O[C@@H](Cn1ccnc1)c1ccc(Cl)cc1)c1ccc(-c2ccccc2)cc1 | 39 | 0.2 µM | > 64 µM | 32.4 µM | 2 µM | 7.8 µM | – | –
9 | O=C(Cn1ccnc1[N+](=O)[O-])NCc1ccccc1 [BENZNIDAZOLE] | – | 1.95 µM | – | – | – | – | – | –
10 | O=C(OC(Cn1ccnc1)c1ccc(F)cc1)c1ccc(-c2ccccc2)cc1 (racemic) | 10.9 | 0.71 µM | 32.2 µM | 32.2 µM | 0.6 µM | 7.8 µM | – | –
11 | O=C(OC(Cn1ccnc1)c1ccc(Cl)cc1)c1ccc(-c2ccccc2)cc1 (racemic) | 15 | 0.48 µM | 12.7 µM | 32.4 µM | 1.9 µM | 7.2 µM | – | –
12 | O=C(O[C@H](Cn1ccnc1)c1ccc(F)cc1)c1ccc(-c2ccccc2)cc1 | 16.3 | 0.49 µM | 34.6 µM | 33.7 µM | 2 µM | 8 µM | – | –
13 | O=C(OC(Cn1ccnc1)c1ccc(F)cc1)N1CCN(c2ccc([N+](=O)[O-])cc2)CC1 (racemic) | 9.2 | 1.68 µM | 27.2 µM | 27.2 µM | 2.6 µM | 15.5 µM | – | –
14 | O=C(O[C@H](Cn1ccnc1)c1ccc(F)cc1)N1CCN(c2ccc([N+](=O)[O-])cc2)CC1 | 1.5 | 5.44 µM | > 64 µM | > 64 µM | 1.3 µM | 8.2 µM | – | –
15 | O=C(O[C@@H](Cn1ccnc1)c1ccc(F)cc1)N1CCN(c2ccc([N+](=O)[O-])cc2)CC1 | 7 | 1.23 µM | 20.3 µM | 32.2 µM | 1.2 µM | 8.7 µM | – | –
16 | O=C(Nc1ccc(N2CCN(C(=O)c3ccco3)CC2)cc1)O[C@@H](Cn1ccnc1)c1ccc(F)cc1 | 15.4 | 1.72 µM | > 64 µM | > 64 µM | 4 µM | 26.5 µM | – | –
17 | CCS(=O)(=O)N1CCN(c2ccc(NC(=O)OC(Cn3ccnc3)c3ccc(F)cc3)cc2)CC1 (racemic) | > 1600 | 0.04 µM | 38 µM | > 64 µM | 17.2 µM | > 64 µM | 99% | 50
18 | O=C(O[C@@H](Cn1ccnc1)c1ccc(Cl)cc1)N1CCN(c2ccc([N+](=O)[O-])cc2)CC1 | 8.7 | 1 µM | 12.7 µM | 32.2 µM | 2.2 µM | 8.7 µM | – | –
19 | O=C(O[C@H](Cn1ccnc1)c1ccc(Cl)cc1)c1ccc(-c2ccccc2)cc1 | 14.6 | 0.56 µM | 32 µM | 30.1 µM | 2.1 µM | 8.2 µM | – | –
20 | CCCCCCCCCCCCCCCCOP(=O)([O-])OCC[N+](C)(C)C [MILTEFOSINE] | – | – | 10.4 µM | – | – | – | – | –
21 | CC/C(=C(\c1ccccc1)c1ccc(OCCN(C)C)cc1)c1ccccc1 [TAMOXIFEN] | – | – | – | – | – | 10.9 µM | – | –
22 | O=C(O[C@H](Cn1ccnc1)c1ccc(Cl)cc1)N1CCN(c2ccc([N+](=O)[O-])cc2)CC1 | 6.4 | 1.32 µM | 12.7 µM | > 64 µM | 1.5 µM | 8.5 µM | – | –
